Screening data from PubChem.
SENP7 inh = inhibitors of human SENP7 protease | Q9BQF6 | recombinant SENP7, Z-RLRGG-aminoluciferin luminescence, 40 min | inhibition, % at 5 µM | 330,000 compounds, 1.5% hits;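 active = inhibition above about 50% at the single test dose, limit read from the data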;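 also: plate controls were DMSO with enzyme for no effect and no enzyme buffer wells for full effect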
Target sequence (Q9BQF6 706-1050 limits assumed): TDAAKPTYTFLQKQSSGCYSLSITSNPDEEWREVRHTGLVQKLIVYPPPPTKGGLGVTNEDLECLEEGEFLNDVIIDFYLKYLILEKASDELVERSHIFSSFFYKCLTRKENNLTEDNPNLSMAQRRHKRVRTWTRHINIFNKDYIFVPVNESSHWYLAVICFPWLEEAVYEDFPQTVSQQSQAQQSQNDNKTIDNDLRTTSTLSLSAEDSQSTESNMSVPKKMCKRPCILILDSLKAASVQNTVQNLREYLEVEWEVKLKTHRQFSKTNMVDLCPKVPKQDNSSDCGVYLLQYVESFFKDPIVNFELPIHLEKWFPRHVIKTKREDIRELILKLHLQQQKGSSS
SENP8 block-1 = SENP8 protease inhibition | AID 2540 | purified SENP8, Z-RLRGG-aminoluciferin cleavage, luminescence | 330,000 compounds, 1.2% hits | inhibition, % at 10 µM; in the data active = inhibition above about 50%
SENP8 block-2 = SENP8 (human) protease inhibition | recombinant SENP8, Nedd8 substrate fluorescence | AID 602440 | 360,000 compounds, 0.64% hits | inhibition, % at 20 µM; in the data active = inhibition mostly above about 40%, no sharp cut-off; inactive = mostly below about 27%
Apaf-1 inh = human Apaf-1 inhibition; reconstituted apoptosome caspase-3 activity, DEVD-Rh110 fluorescence; inhibition, % at 20 µM; 330,000 compounds, 0.71% hits; AID 489030; active = inhibition of at least 40% at 20 µM;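 also: plate controls were DMSO wells for no effect and DEVD-CHO caspase inhibitor wells for full effect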
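Assay system: Apoptosome proteins | Medium: pH 7.5 Hepes buffer with CHAPS, BSA, DTT | Also added: Cytochrome c and DEVD-Rh110 substrate | Times: 30 min plus 50 min, RT | Detection: Rhodamine 110 fluorescence at Ex 480/Em 540 nm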
SENP1 FRET inh = blocks the human SENP1 SUMO protease catalytic domain; recombinant SENP1 catalytic domain, CyPet-SUMO1-YPet FRET cleavage; inhibition, % at 10 µM; 360,000 compounds, 0.21% hits; AID 624204;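 active = inhibition at least 30% at 10 µM, raw YFP signal under a set limit, fluorescence ratio 0.5 to 1.5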;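 also: 0% = enzyme with DMSO and 100% = no enzyme wells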
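System: Recombinant human SENP1 catalytic domain, His6-tagged | Incubation: Enzyme reaction for 50 min at room temperature, dark | Medium: Tris pH 8 with BME, BSA, NP40 and catalase | Also added: 25 nM SUMO1 FRET substrate | Compound: 10 µM single point, 0.5% DMSO | Measured by: FRET fluorescence in CFP and YFP emission channels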
SENP6 block = blocks the human protease SENP6; Recombinant SENP6 catalytic domain, aminoluciferin luminescence; inhibition, % at 10 µM; 330,000 compounds, 1.8% hits;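 active = inhibition above about 50% at the single tested dose, limit read from the data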;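 also: plate controls were DMSO wells with enzyme for no effect and DMSO wells lacking enzyme for full effect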
SENP8 conf = confirmation of human SENP8 protease inhibitors | shares compounds with SENP7 inh | Recombinant SENP8, Z-RLRGG-aminoluciferin luminescence, 60 min | inhibition, % at 12.5 µM | 6,200 compounds, 40% hits | AID 488912;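 active = mean inhibition across replicates above about 50%, limit read from the data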
SENP6 confirm = confirmation of human SENP6 protease inhibitors | shares compounds with SENP7 inh | recombinant SENP6, Z-RLRGG-aminoluciferin luminescence | inhibition, % at 12.5 µM | 6,200 compounds, 58% hits
SENP7 conf = confirmation of human SENP7 protease inhibitors. 6,200 compounds, 69% hits. recombinant SENP7, Z-RLRGG-aminoluciferin luminescence, 40 min. inhibition, % at 12.5 µM. shares compounds with SENP7 inh
Casp3 SENP sel = selectivity test for SENP inhibitors: human caspase-3 inhibition; shares compounds with SENP7 inh; purified caspase-3, Z-DEVD-aminoluciferin luminescence, 60 min; inhibition, % at 12.5 µM; 6,200 compounds, 60% hits;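 active = mean inhibition above about 50%, limit read from the data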;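 also: plate controls were enzyme with DMSO for no effect and wells without caspase-3 for full effect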
SENP luc ctr = interferes with luciferase luminescence in SENP counter-screen; shares compounds with SENP7 inh; inhibition, % at 12.5 µM; AID 488919; Pre-incubated SENP8/Z-RLRGG-aminoluciferin, luciferase luminescence interference; 6,200 compounds, 39% hits;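 active = mean inhibition above about 50% when retested at one dose, limit read from the data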;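 also: plate controls were DMSO wells with completed reaction for no effect and substrate without enzyme for full effect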
The depositor's hits bear a star; . = not tested or not shown. Compounds with a hit are over-represented: about 2.9% of the library has one in this group of screens.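 The calls were made as follows, unless noted: active = mean inhibition above about 50% in the one-dose retest (limit read from the data); inactive = the rest.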

SMILES	SENP7 inh	SENP8 block-1	SENP8 block-2	Apaf-1 inh	SENP1 FRET inh	SENP6 block	SENP8 conf	SENP6 confirm	SENP7 conf	Casp3 SENP sel	SENP luc ctr
CN(C)c1ccc(N=C/C=C2/N(C)c3ccccc3C2(C)C)cc1	.	.	30	.	11	.	.	.	.	.	.
COCCNC(=O)C1CCCN(C(=O)c2ccc(F)c(C)c2)CC1 (stereo unspecified)	.	.	9	.	3	.	.	.	.	.	.
COc1ccc(Cn2c(C3CC3)nc3ccc(NC(C)=O)cc3c2=O)cc1	67*	46	-15	12	0	73*	70*	68*	90*	73*	42
Cc1cccc(N=Nc2ccc(O)c3ncccc23)c1	26	33	37	10	-1	69*	-15	-2	9	48	1
CC(C)(C)NC(=O)Nc1cccc(Cl)c1Cl	3	8	12	-3	0	2	.	.	.	.	.
CC1=CC(=O)c2ccccc2C1=O	3	16	-251	-2	2	1	.	.	.	.	.
Cn1c(C=O)c(C#Cc2ccccc2)c2ccccc21	6	0	-478	7	-21	0	.	.	.	.	.
O=C(N/N=C/c1ccccc1C(=O)O)c1cccc(S(=O)(=O)N2CCCCC2)c1	8	-6	4	1	0	-10	.	.	.	.	.
COc1ccc(F)cc1-c1cc(C(=O)N2CCc3ccccc3C2)[nH]n1	.	.	9	.	-1	.	.	.	.	.	.
COc1cccc(C(=O)Nc2cc(Cl)c(O)c(Cl)c2)c1	59*	55*	8	-11	2	71*	64*	64*	89*	85*	68*
CCOC(=O)C1(Cc2cccc(Cl)c2)CCCN(C(=O)CCN2CCCC2=O)C1 (stereo unspecified)	-5	-10	6	-8	2	-2	.	.	.	.	.
COc1ccc(-c2nc3cc([N+](=O)[O-])ccc3o2)cc1	77*	17	24	-5	5	34	31	36	50	59*	13
Cc1ccc(-c2csc(NC(=O)COC(=O)c3cccc(S(=O)(=O)N4CCOCC4)c3)n2)cc1	36	0	.	10	.	51*	52*	51*	83*	70*	53*
O=[N+]([O-])c1ccccc1COc1ccc(Cl)c2cccnc12	93*	72*	9	-2	0	83*	50*	52*	73*	74*	16
CCOC(=O)c1cnc(-c2ccccc2)nc1N	51*	24	10	-17	1	69*	53*	54*	81*	70*	52*
CCc1ccc(NC(=O)Nc2cccc(OC)c2)cc1	56*	53*	10	-4	1	2	21	51*	82*	48	59*
CC(=O)Oc1cccc(/C=C2\Sc3ccccc3C2=O)c1	83*	89*	-6	16	-65	91*	75*	94*	68*	41	23
Cn1c(=O)c2c(SCc3ccccc3)nc(C3CC3)nc2n(C)c1=O	68*	10	18	-1	-1	50	7	22	25	30	3
CCCC(=O)Nc1cccc(NC(=O)c2ccc3c(c2)OCCO3)c1	-7	14	9	-7	2	-2	.	.	.	.	.
O=C(O)c1ccc2cc(-c3ccccc3)[nH]c2c1	100*	97*	-454	0	4	95*	7	101*	104*	48	50*
CCOc1ccc(CNC(=O)C2CCN(S(=O)(=O)N3CCC(C)CC3)CC2)cc1OC	.	.	8	.	1	.	.	.	.	.	.
